In ChEMBL document CHEMBL1151770, “Cespihypotins Q-V, verticillene diterpenoids from Cespitularia hypotentaculata” (2008):

What was measured:
Daoy = assay: Cytotoxicity against human Daoy cells by MTT assay; assay type: functional; conditions: read-out: ED50 (the source's name)
How it was run: (§1)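 Cells grown in serum-supplemented RPMI-1640 at 37 °C, 5% CO2. Seeded at 2880 cells/well for 4 h, then samples added at 1, 10, 20 and 40 µg/mL and incubated 3 days at 37 °C. MTT added for 5 h, formazan dissolved in DMSO, absorbance read at 550 nm. ED50 is the concentration giving 50% reduction of absorbance relative to untreated cells.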

WiDr = assay: Cytotoxicity against human WiDr cells by MTT assay; assay type: functional; conditions: read-out: ED50 (the source's name); how it was run: as §1

Row | SMILES | EC50 (Daoy) | EC50 (WiDr)
1 | C=C1CC[C@@H]2CC[C@]34O[C@@]3(C2(C)C)[C@@](O)(C/C(C)=C/C(=O)C1)O[C@H]4OC | 40 µM | 54 µM
2 | C=C1CC[C@@H]2CCC3=C(C2(C)C)[C@@](OC)(C/C(C)=C/[C@@H](O)C1)O[C@H]3OC [CESPIHYPOTIN Q] | > 55 µM | > 55 µM
3 | C=C1CC[C@@H]2CCC3=C([C@@H](C/C(C)=C/C(=O)C1)OC3=O)C2(C)C [CESPIHYPOTIN R] | > 55 µM | 50 µM
4 | C=C1CC[C@@H]2CCC(=O)[C@@](O)([C@@H](O)C/C(C)=C/C(=O)C1)C2(C)C [CESPIHYPOTIN T] | 9.3 µM | 7.5 µM
5 | C=C1CC[C@@H]2CCC3=C([C@@H](C[C@]4(C)O[C@H]4[C@@H](O)C1)OC3=O)C2(C)C [CESPIHYPOTIN U] | > 60 µM | > 60 µM
6 | C=C1CC[C@@H]2CCC3=C(C2(C)C)[C@](O)(C/C(C)=C/[C@@H](O)C1)OC3=O [CESPIHYPOTIN V] | 60 µM | > 60 µM
7 | CO[C@@]12[C@H](COC(N)=O)C3=C(C(=O)C(C)=C(N)C3=O)N1C[C@@H]1N[C@@H]12 [MITOMYCIN] | 0.21 µM | 0.18 µM
